Values joined by “and” are separate entries in the source; they are usually repeats but may differ in a detail not shown here. Equal entries are not always repeated.
System: Fibroblast
Test: Multiplex assay against human fibroblast
Assay type: toxicity, cell-based
Settings: number of replicates 2
Summary of the method: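 With compound added, live cells were imaged on a CQ1 microscope at 37°C and 5% CO2; staining with Hoechst33342, BioTracker Green Microtubule Cytoskeleton Dye, MitoTracker Red and Annexin V Alexa Fluor 680 had been done at seeding. The CellPathfinder machine-learning gating scheme split cells into Hoechst high-intensity objects or normal cells, normal cells into healthy, pyknosed or fragmented nuclei, and pyknosed cells into mitotic or apoptotic. The tubulin, mitochondrial-mass and membrane-permeability phenotypes are per cents of healthy-nucleus cells.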

[1] = 12 h, 10 µM, compound concentration 10 uM
[2] = 24 h, 10 µM, compound concentration 10 uM
[3] = 48 h, 10 µM, compound concentration 10 uM
[4] = 12 h, 1 µM, compound concentration 1 uM
[5] = 24 h, 1 µM, compound concentration 1 uM
[6] = 48 h, 1 µM, compound concentration 1 uM

C[C@@H]1CC[C@@]2(OC1)O[C@H]1[C@@H](O)[C@H]3[C@@H]4CC[C@H]5C[C@@H](O[C@@H]6O[C@H](CO)[C@H](O[C@@H]7O[C@H](CO)C(O)[C@H](O[C@@H]8OC[C@@H](O)[C@H](O)[C@H]8O)[C@H]7O[C@@H]7O[C@H](CO)[C@H](O)[C@H](O[C@@H]8O[C@H](CO)[C@@H](O)[C@H](O)[C@H]8O)[C@H]7O)[C@H](O)[C@H]6O)[C@H](O)C[C@]5(C)[C@H]4CC[C@]3(C)[C@H]1[C@@H]2C (some centres not stated) [DIGITONIN]
Population Apoptotic (%) [1]: 44% and 47% and 48% and 42% | Population Fragmented Nuclei (%) [1]: 9% and 12% and 13% and 8% | Population Healthy Nuclei (%) [1]: 76% and 61% and 68% and 72% | Population Hoechst High Intensity Objects (%) [1]: 0% | Population Membrane Permeable-Phenotype (%) [1]: 6% and 4% and 1% | Population Mitochondria Different-Phenotype (%) [1]: 0% and 1% and 2% | Population Mitotic Cells (%) [1]: 56% and 52% and 51% and 57% | Population Normal (%) [1]: 100% | Population Pyknosed Nuclei (%) [1]: 13% and 26% and 18% and 19% | Population Tubulin-Different-Phenotype (%) [1]: 10% and 4% and 8% and 6% | Total Cell Count [1]: 181 and 157 and 188 and 182 | Population Apoptotic (%) [2]: 55% and 53% and 47% and 66% | Population Fragmented Nuclei (%) [2]: 11% and 12% | Population Healthy Nuclei (%) [2]: 77% and 55% and 71% and 69% | Population Hoechst High Intensity Objects (%) [2]: 0% and 1% | Population Membrane Permeable-Phenotype (%) [2]: 6% and 2% | Population Mitochondria Different-Phenotype (%) [2]: 0% and 1% and 3% | Population Mitotic Cells (%) [2]: 45% and 46% and 52% and 33% | Population Normal (%) [2]: 100% and 98% | Population Pyknosed Nuclei (%) [2]: 11% and 32% and 17% | Population Tubulin-Different-Phenotype (%) [2]: 11% and 3% and 7% and 12% | Total Cell Count [2]: 171 and 168 and 198 and 188 | Population Apoptotic (%) [3]: 90% and 64% and 75% and 60% | Population Fragmented Nuclei (%) [3]: 12% and 14% and 15% | Population Healthy Nuclei (%) [3]: 81% and 64% and 68% | Population Hoechst High Intensity Objects (%) [3]: 0% | Population Membrane Permeable-Phenotype (%) [3]: 5% and 1% and 7% | Population Mitochondria Different-Phenotype (%) [3]: 0% and 1% | Population Normal (%) [3]: 100% and 99% | Population Tubulin-Different-Phenotype (%) [3]: 6% and 5% | Total Cell Count [3]: 169 and 162 and 205 and 188

Cn1cc(-n2cnc3c(NCc4nc5cc(Cl)c(Cl)cc5[nH]4)nc(N4CCOCC4)nc32)cn1
Population Apoptotic (%) [4]: 39% and 65% | Population Healthy Nuclei (%) [4]: 79% and 57% | Population Hoechst High Intensity Objects (%) [4]: 0% and 3% | Population Membrane Permeable-Phenotype (%) [4]: 7% | Population Mitochondria Different-Phenotype (%) [4]: 2% and 3% | Population Mitotic Cells (%) [4]: 60% and 34% | Population Normal (%) [4]: 100% and 96% | Population Pyknosed Nuclei (%) [4]: 15% and 19% | Population Tubulin-Different-Phenotype (%) [4]: 29% and 27% | Total Cell Count [4]: 211 and 225 | Population Apoptotic (%) [1]: 55% and 51% | Population Fragmented Nuclei (%) [1]: 10% and 19% | Population Healthy Nuclei (%) [1]: 59% and 60% | Population Hoechst High Intensity Objects (%) [1]: 0% | Population Membrane Permeable-Phenotype (%) [1]: 25% and 27% | Population Mitochondria Different-Phenotype (%) [1]: 3% and 5% | Population Mitotic Cells (%) [1]: 44% and 48% | Population Normal (%) [1]: 100% | Population Pyknosed Nuclei (%) [1]: 30% and 20% | Population Tubulin-Different-Phenotype (%) [1]: 74% and 81% | Total Cell Count [1]: 147 and 142 | Population Apoptotic (%) [5]: 89% and 85% | Population Fragmented Nuclei (%) [5]: 27% and 14% | Population Healthy Nuclei (%) [5]: 32% and 46% | Population Hoechst High Intensity Objects (%) [5]: 6% and 1% | Population Membrane Permeable-Phenotype (%) [5]: 12% | Population Mitochondria Different-Phenotype (%) [5]: 2% and 1% | Population Mitotic Cells (%) [5]: 10% and 14% | Population Normal (%) [5]: 93% and 98% | Population Pyknosed Nuclei (%) [5]: 40% and 38% | Population Tubulin-Different-Phenotype (%) [5]: 28% and 53% | Total Cell Count [5]: 229 and 205 | Population Apoptotic (%) [2]: 63% and 65% | Population Fragmented Nuclei (%) [2]: 10% and 19% | Population Healthy Nuclei (%) [2]: 62% and 59% | Population Hoechst High Intensity Objects (%) [2]: 0% | Population Membrane Permeable-Phenotype (%) [2]: 14% | Population Mitochondria Different-Phenotype (%) [2]: 6% and 13% | Population Mitotic Cells (%) [2]: 36% and 34% | Population Normal (%) [2]: 99% | Population Pyknosed Nuclei (%) [2]: 27% and 21% | Population Tubulin-Different-Phenotype (%) [2]: 79% and 85% | Total Cell Count [2]: 149 and 148 | Population Apoptotic (%) [6]: 93% and 94% | Population Fragmented Nuclei (%) [6]: 27% and 13% | Population Healthy Nuclei (%) [6]: 12% and 16% | Population Hoechst High Intensity Objects (%) [6]: 5% and 0% | Population Membrane Permeable-Phenotype (%) [6]: 12% and 29% | Population Mitochondria Different-Phenotype (%) [6]: 4% and 3% | Population Mitotic Cells (%) [6]: 6% and 5% | Population Normal (%) [6]: 94% and 99% | Population Pyknosed Nuclei (%) [6]: 60% and 69% | Population Tubulin-Different-Phenotype (%) [6]: 36% and 61% | Total Cell Count [6]: 218 and 190 | Population Apoptotic (%) [3]: 81% and 87% | Population Fragmented Nuclei (%) [3]: 15% and 19% | Population Healthy Nuclei (%) [3]: 35% and 38% | Population Hoechst High Intensity Objects (%) [3]: 1% and 0% | Population Membrane Permeable-Phenotype (%) [3]: 20% and 11% | Population Mitochondria Different-Phenotype (%) [3]: 22% and 19% | Population Mitotic Cells (%) [3]: 18% and 12% | Population Normal (%) [3]: 98% and 100% | Population Pyknosed Nuclei (%) [3]: 49% and 41% | Population Tubulin-Different-Phenotype (%) [3]: 74% and 78% | Total Cell Count [3]: 154 and 134

OC(c1ccc(-c2ccc(CN3CCN(Cc4ccncc4)CC3)cc2)c(F)c1)(C(F)(F)F)C(F)(F)F
Population Apoptotic (%) [4]: 54% and 23% | Population Fragmented Nuclei (%) [4]: 5% and 6% | Population Healthy Nuclei (%) [4]: 43% and 70% | Population Hoechst High Intensity Objects (%) [4]: 0% | Population Membrane Permeable-Phenotype (%) [4]: 8% and 3% | Population Mitochondria Different-Phenotype (%) [4]: 0% and 1% | Population Mitotic Cells (%) [4]: 45% and 76% | Population Normal (%) [4]: 100% | Population Pyknosed Nuclei (%) [4]: 50% and 23% | Population Tubulin-Different-Phenotype (%) [4]: 6% and 8% | Total Cell Count [4]: 108 and 164 | Population Apoptotic (%) [1]: 31% and 45% | Population Fragmented Nuclei (%) [1]: 10% and 16% | Population Healthy Nuclei (%) [1]: 70% and 63% | Population Hoechst High Intensity Objects (%) [1]: 0% | Population Membrane Permeable-Phenotype (%) [1]: 6% and 8% | Population Mitochondria Different-Phenotype (%) [1]: 0% and 3% | Population Mitotic Cells (%) [1]: 68% and 55% | Population Normal (%) [1]: 100% and 99% | Population Pyknosed Nuclei (%) [1]: 18% and 19% | Population Tubulin-Different-Phenotype (%) [1]: 24% and 25% | Total Cell Count [1]: 156 and 204 | Population Apoptotic (%) [5]: 61% and 55% | Population Fragmented Nuclei (%) [5]: 6% and 10% | Population Healthy Nuclei (%) [5]: 45% and 65% | Population Hoechst High Intensity Objects (%) [5]: 0% | Population Membrane Permeable-Phenotype (%) [5]: 12% and 7% | Population Mitochondria Different-Phenotype (%) [5]: 2% and 3% | Population Mitotic Cells (%) [5]: 38% and 44% | Population Normal (%) [5]: 100% | Population Pyknosed Nuclei (%) [5]: 47% and 23% | Population Tubulin-Different-Phenotype (%) [5]: 16% and 15% | Total Cell Count [5]: 109 and 151 | Population Apoptotic (%) [2]: 44% and 45% | Population Fragmented Nuclei (%) [2]: 7% and 13% | Population Healthy Nuclei (%) [2]: 74% and 61% | Population Hoechst High Intensity Objects (%) [2]: 0% | Population Membrane Permeable-Phenotype (%) [2]: 3% and 7% | Population Mitochondria Different-Phenotype (%) [2]: 1% and 3% | Population Mitotic Cells (%) [2]: 56% and 54% | Population Normal (%) [2]: 99% and 100% | Population Pyknosed Nuclei (%) [2]: 17% and 24% | Population Tubulin-Different-Phenotype (%) [2]: 16% and 23% | Total Cell Count [2]: 144 and 197 | Population Apoptotic (%) [6]: 74% and 80% | Population Fragmented Nuclei (%) [6]: 16% and 17% | Population Healthy Nuclei (%) [6]: 53% and 61% | Population Hoechst High Intensity Objects (%) [6]: 0% | Population Membrane Permeable-Phenotype (%) [6]: 11% and 5% | Population Mitochondria Different-Phenotype (%) [6]: 0% | Population Mitotic Cells (%) [6]: 25% and 19% | Population Normal (%) [6]: 100% | Population Pyknosed Nuclei (%) [6]: 29% and 21% | Population Tubulin-Different-Phenotype (%) [6]: 11% and 12% | Total Cell Count [6]: 118 and 167 | Population Apoptotic (%) [3]: 73% and 77% | Population Fragmented Nuclei (%) [3]: 14% and 16% | Population Healthy Nuclei (%) [3]: 73% and 71% | Population Hoechst High Intensity Objects (%) [3]: 0% | Population Membrane Permeable-Phenotype (%) [3]: 6% and 4% | Population Mitochondria Different-Phenotype (%) [3]: 0% and 2% | Population Mitotic Cells (%) [3]: 26% and 22% | Population Normal (%) [3]: 100% | Population Pyknosed Nuclei (%) [3]: 11% and 12% | Population Tubulin-Different-Phenotype (%) [3]: 16% and 12% | Total Cell Count [3]: 162 and 183

— ChEMBL document CHEMBL5303300, “EUbOPEN Chemogenomics Library - Multiplex” (2023)
